Source: PubChem BioAssay (Johns Hopkins Ion Channel Center)
Rows were chosen to be rich in hits. Some 2.3% of all compounds tested hit in one or more screens of this group.
TRPC4 act – opens the mouse TRPC4 cation channel | Q9QUQ5 | HEK293 TRPC4beta/mu-opioid, Fluo4 calcium fluorescence; hits give high values | B-score at 10 µM | 310,000 compounds, 0.49% hits;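 active means B-score above 5 SD of library B-scores, and initial fluorescence ratio not above library mean plus 5 SD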;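 further: positive B-score marks a calcium rise read as TRPC4 activation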
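Incubation: 45 min room-temperature Fluo4 loading, 110 s read / System: HEK293 cells stably co-expressing mouse TRPC4beta and mu-opioid receptor / Signal: Fluo4 fluorescence, kinetic / Control set: buffer (low) and maximal DAMGO (high) / Measure: integrated baseline-normalised fluorescence ratio, converted to per-well B score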
TRPC6 inh – mouse TRPC6 channel inhibition; AID 2553; 310,000 compounds, 1.1% hits; Q61143; HEK293-TRPC6, membrane potential dye, ACh-evoked depolarization; hits give low values; B-score at 10 µM;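 active means B-score under library mean minus 3 SD, initial fluorescence not abnormally high, positive integrated signal ratio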;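 further: B-score derived from integrated fluorescence ratio over the kinetic read; more negative B-score means stronger inhibition of depolarization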
Target sequence (Q61143 whole entry, looked up): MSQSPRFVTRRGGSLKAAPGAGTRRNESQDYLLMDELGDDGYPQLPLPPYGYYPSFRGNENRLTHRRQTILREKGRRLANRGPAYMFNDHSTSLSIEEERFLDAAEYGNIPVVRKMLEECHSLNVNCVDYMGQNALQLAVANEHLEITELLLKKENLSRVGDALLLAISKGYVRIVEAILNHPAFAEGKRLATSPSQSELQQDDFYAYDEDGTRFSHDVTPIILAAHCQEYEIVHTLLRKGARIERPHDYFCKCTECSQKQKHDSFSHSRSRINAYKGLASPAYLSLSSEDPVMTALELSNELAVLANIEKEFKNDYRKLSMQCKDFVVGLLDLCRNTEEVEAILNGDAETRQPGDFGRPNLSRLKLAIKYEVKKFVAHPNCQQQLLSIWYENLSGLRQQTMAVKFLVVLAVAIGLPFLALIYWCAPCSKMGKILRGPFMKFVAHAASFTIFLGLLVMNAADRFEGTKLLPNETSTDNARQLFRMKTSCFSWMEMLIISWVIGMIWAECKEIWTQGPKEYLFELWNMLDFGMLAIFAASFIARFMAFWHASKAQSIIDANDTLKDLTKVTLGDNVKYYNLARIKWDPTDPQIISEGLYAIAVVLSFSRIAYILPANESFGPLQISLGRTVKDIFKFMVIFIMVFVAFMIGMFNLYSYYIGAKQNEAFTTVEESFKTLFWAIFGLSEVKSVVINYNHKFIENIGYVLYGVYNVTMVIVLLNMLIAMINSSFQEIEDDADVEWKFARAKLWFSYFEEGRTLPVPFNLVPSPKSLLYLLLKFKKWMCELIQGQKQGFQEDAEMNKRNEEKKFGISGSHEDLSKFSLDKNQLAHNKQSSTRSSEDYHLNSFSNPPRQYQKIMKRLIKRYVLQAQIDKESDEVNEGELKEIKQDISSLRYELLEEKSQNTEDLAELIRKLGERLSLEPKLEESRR
TRPC4 block – inhibitors of mouse TRPC4 channel; Q9QUQ5; 300,000 compounds, 0.39% hits; HEK293 TRPC4beta/mu-opioid, DAMGO-evoked Fluo4 calcium flux; hits give low values; B-score at 10 µM;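 active means B-score over 3 SD under the library average, no early fluorescence shift, positive overall ratio signal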
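Test system – stable TRPC4beta/mu-opioid receptor HEK293 cells · Probe or stimulus – DAMGO, a submaximal dose followed by a maximal one · Dosing – one concentration per compound · Signal – Fluo4 calcium fluorescence by kinetic imaging, 5 s 1 Hz baseline · Evaluation – per-well B score of integrated baseline-normalized Fluo4 ratio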
TRPC4 PAM – allosteric potentiators of mouse TRPC4 channel. Q9QUQ5. HEK293 TRPC4beta/mu-opioid, DAMGO EC20, Fluo-4 Ca2+ flux; hits give high values. B-score at 10 µM. 310,000 compounds, 0.42% hits. AID 2227;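 active means B-score of calcium response area above 5 SD of library B-scores, with initial fluorescence ratio within 5 SD of library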
TRPC6 activator – mouse TRPC6 channel activation. 310,000 compounds, 0.13% hits. HEK293-TRPC6 membrane potential dye fluorescence; hits give high values. B-score at 10 µM;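 active means B-score of the integrated fluorescence ratio above library mean plus 3 SD, and starting fluorescence ratio within library mean plus 5 SD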;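 further: higher score means more depolarization so channel activation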
TRPC4 sel inh 2 – second selectivity test of TRPC6 inhibitors: effect on mouse TRPC4. shares compounds with TRPC6 inh. HEK293 TRPC4/MOR, membrane potential dye fluorescence; channel activated by saturating DAMGO dose. inhibition, % at 10 µM. 920 compounds, 42% hits. AID 2776;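 active means compounds whose fluorescence signal differed from control wells by over 3 SD, either direction, in both duplicate plates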
TRPC4 spec – mouse TRPC4 off-target activity of TRPC6 inhibitors | shares compounds with TRPC6 inh | HEK293 TRPC4/mu-opioid, membrane potential fluorescence | activity change, negative = inhibition, % at 10 µM | 920 compounds, 61% hits;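 active means rise or fall in signal beyond 3 SD of buffer-only wells in both replicate plates, either sign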;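 further: integrated kinetic ratio of fluorescence range over baseline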
HEK293 MPD ctr 2-1 – parental HEK293 nonspecific activity of TRPC6 inhibitors, second screen; shares compounds with TRPC6 inh; parental HEK293 membrane potential dye fluorescence; maximal acetylcholine challenge after compound addition; signal change vs control, % at 10 µM; 920 compounds, 31% hits;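 active means membrane potential signal moving either way by over 3 SD of the maximum-effect control, in both duplicate plates, meaning non-specific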
HEK293 MPD ctr-1 – counter-screen for TRPC6 inhibitors: effect in parental HEK293 cells. shares compounds with TRPC6 inh. parental HEK293 membrane potential dye fluorescence. membrane potential signal change, % at 10 µM. 920 compounds, 60% hits. AID 2780;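 active means membrane potential signal shifting up or down by more than 3 SD of buffer-only wells, on both duplicate plates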
HEK293 MPD ctr-2 – checks TRPC6 modulator effects in parental HEK293 cells; 2,400 compounds, 51% hits; shares compounds with TRPC6 inh; membrane potential dye fluorescence; membrane potential signal change, % at 10 µM;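 active means membrane potential signal moves up or down beyond 5 SD from buffer-only wells, on both duplicate plates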
HEK293 MPD ctr 2-2 – second check of TRPC6 modulator effects in parental HEK293 cells; membrane potential dye fluorescence; after compound, maximal acetylcholine stimulation; AID 488926; 2,400 compounds, 14% hits; shares compounds with TRPC6 inh; inhibition, % at 10 µM;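 active means membrane potential signal drops by more than 5 SD from the mean control signal, in both duplicate plates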
TRPC4 ctr mod – tests whether TRPC6 modulators also affect mouse TRPC4; shares compounds with TRPC6 inh; HEK293 TRPC4/mu-opioid, membrane potential fluorescence; percent change from control (negative = decrease, positive = increase), % at 10 µM; 2,400 compounds, 69% hits;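 active means membrane potential signal moved up or down beyond 5 SD of buffer control wells, in both duplicate plates, actives on both sides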
TRPC4 ctr inh 2 – second check of whether TRPC6 modulators also affect mouse TRPC4. AID 488928. shares compounds with TRPC6 inh. HEK293 TRPC4/mu-opioid, membrane potential dye fluorescence; stimulated with maximal-effect DAMGO. inhibition, % at 10 µM. 2,400 compounds, 55% hits;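 active means drop in membrane potential signal beyond 5 SD of the control wells in both duplicate plates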;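 further: TRPC4 counter screen for TRPC6 hits run under conditions tuned for TRPC6 not TRPC4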
TRPC6 inh conf – mouse TRPC6 inhibitor confirmation. shares compounds with TRPC6 inh. HEK293-TRPC6, membrane potential dye, ACh-evoked depolarization. inhibition, % at 10 µM. 3,300 compounds, 43% hits. AID 488960;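 active means fluorescence ratio falls more than 5 SD below the full-stimulation control mean, in both duplicate runs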;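 further: integrated fluorescence ratio of peak minus minimum over baseline after agonist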
TRPC6 act confirm – confirmation of mouse TRPC6 activators | HEK293-TRPC6 membrane potential dye fluorescence, FDSS | 2,800 compounds, 11% hits | shares compounds with TRPC6 inh | activation, % at 10 µM;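 active means ratio signal rise beyond 5 SD above unstimulated control wells' mean, seen in both duplicate runs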
Of the large screens only hits and unclear results are named; the others gave an inactive call (follow-up assays come after a bar, where shown).

CCN(CC)CCN(C(=O)c1ccc([N+](=O)[O-])cc1)c1nc2c(OC)cccc2s1	TRPC6 inh -6.26 | HEK293 MPD ctr-2 inactive | HEK293 MPD ctr 2-2 inactive | TRPC4 ctr mod -12.5% | TRPC4 ctr inh 2 36.0% | TRPC6 inh conf inactive | TRPC6 act confirm inactive
CN1CCN(c2ccc([N+](=O)[O-])cc2C(=O)Nc2ccccc2)CC1	TRPC6 inh -5.34 | HEK293 MPD ctr-2 inactive | HEK293 MPD ctr 2-2 inactive | TRPC4 ctr mod inactive | TRPC4 ctr inh 2 inactive | TRPC6 inh conf inactive | TRPC6 act confirm inactive
Cc1cccn2c(=O)c3cc(S(=O)(=O)c4ccc(F)cc4)c(=N)n(Cc4ccco4)c3nc12	none
Cc1ccc(C(C(=O)NC(C)(C)C)N(Cc2ccco2)C(=O)CCC(=O)Nc2ccccn2)cc1 (stereo unspecified)	none
C#CCn1cnc2c(oc3ccccc32)c1=O	TRPC6 inh -5 | HEK293 MPD ctr-2 inactive | HEK293 MPD ctr 2-2 inactive | TRPC4 ctr mod inactive | TRPC4 ctr inh 2 inactive | TRPC6 inh conf inactive | TRPC6 act confirm inactive
O=C(CN1CC(=O)Oc2ccccc21)OCC(=O)c1ccc(F)cc1	none
O=C(c1ccc(S(=O)(=O)N2CCCC2)cc1)N1CCN(S(=O)(=O)c2cccc(F)c2)CC1	none
Clc1ccc(OCc2nc(-c3ccncc3)no2)c(Cl)c1	none
COc1ccc(/C=N/Nc2nc(N3CCCC3)nc(N3CCCC3)n2)cc1O	TRPC6 inh -5.5 | HEK293 MPD ctr-2 inactive | HEK293 MPD ctr 2-2 inactive | TRPC4 ctr mod inactive | TRPC4 ctr inh 2 inactive | TRPC6 inh conf inactive | TRPC6 act confirm inactive
CCN(CC)CCNC(=O)c1ccc(NC(=O)c2cccc(S(=O)(=O)Nc3ccc(C)cc3)c2)cc1	TRPC6 inh -9.71 | TRPC4 sel inh 2 inactive | TRPC4 spec inactive | HEK293 MPD ctr 2-1 41.0% | HEK293 MPD ctr-1 inactive | TRPC6 inh conf 56.1% | TRPC6 act confirm inactive
Cc1cc(C)nc(/N=C(\N)N2CCc3ccccc32)n1	TRPC6 inh -6.4 | HEK293 MPD ctr-2 inactive | HEK293 MPD ctr 2-2 inactive | TRPC4 ctr mod -12% | TRPC4 ctr inh 2 46% | TRPC6 inh conf inactive | TRPC6 act confirm inactive
CCn1cc(C(=O)N[C@@H](CCSC)C(=O)NCCCn2ccnc2)c(=O)c2cc3c(cc21)OCO3	none
O=C(Cc1cccc2ccccc12)Nc1ccc(O)cc1C(=O)O	none
CCOC(=O)Nc1ccc2c(c1)N(CCCN(C)C)c1ccccc1CC2	TRPC6 inh -7.79 | TRPC4 sel inh 2 inactive | TRPC4 spec inactive | HEK293 MPD ctr 2-1 inactive | HEK293 MPD ctr-1 inactive | TRPC6 inh conf 51.1% | TRPC6 act confirm inactive
CCOc1ccc(NC(=S)NCc2ccc3[nH]c(C)cc3c2)cc1	TRPC6 inh -8.1 | TRPC4 sel inh 2 inactive | TRPC4 spec -9.5% | HEK293 MPD ctr 2-1 inactive | HEK293 MPD ctr-1 -150% | TRPC6 inh conf inactive | TRPC6 act confirm inactive
COc1ccccc1NC(=O)Cn1c2ccc(F)cc2c2nc3n(c(=O)c21)CCS3	none
CCN(CC)C(=O)c1cc2sc3ccccc3c2s1	none
Cc1cc(C)n(-c2ccc(F)cc2CN2CCN(C3CCCC3)C(CCO)C2)n1 (stereo unspecified)	none
O=C(CN1CCC(NC(=O)c2cccc(F)c2)CC1)Nc1ccc(Br)cc1	none
COc1cccc(OCc2cc(C(=O)N3CCC(c4ccncc4)CC3)no2)c1	none
Cc1c(C(=O)NCCc2ccc3c(c2)OCCO3)oc2ccccc12	none
Cc1cccn2c(=O)c3cc(C(=O)NCCN4CCOCC4)c(=N)n(CCN4CCOCC4)c3nc12	TRPC6 inh -7 | TRPC4 sel inh 2 72% | TRPC4 spec 0.8% | HEK293 MPD ctr 2-1 -124% | HEK293 MPD ctr-1 inactive | TRPC6 inh conf 66% | TRPC6 act confirm inactive
CC(C)(C)NC(=O)NC(=O)CN1CCN(S(=O)(=O)c2ccc3c(c2)CCCC3)CC1	none
CCc1ccc(OCC(=O)Nc2cccc3c2CCCC3)cc1	TRPC6 inh -5 | HEK293 MPD ctr-2 inactive | HEK293 MPD ctr 2-2 inactive | TRPC4 ctr mod inactive | TRPC4 ctr inh 2 inactive | TRPC6 inh conf inactive | TRPC6 act confirm inactive
COc1cccc(C(=O)Nc2cc([N+](=O)[O-])ccc2N2CCN(C)CC2)c1	TRPC6 inh -10.8 | HEK293 MPD ctr-2 -372.0% | HEK293 MPD ctr 2-2 inactive | TRPC4 ctr mod -61.0% | TRPC4 ctr inh 2 56.5% | TRPC6 inh conf 50.5% | TRPC6 act confirm inactive
O/C(=C\c1nc2ccccc2nc1/C=C(\O)c1ccccc1)c1ccccc1	TRPC6 activator 13 | HEK293 MPD ctr-2 268% | HEK293 MPD ctr 2-2 inactive | TRPC4 ctr mod inactive | TRPC4 ctr inh 2 inactive | TRPC6 inh conf inactive | TRPC6 act confirm inactive
CCOC(=O)C1=c2s/c(=C\c3cccnc3)c(=O)n2C(N)=C(C(=O)OC)C1c1cccnc1 (stereo unspecified)	TRPC6 inh -5.1 | HEK293 MPD ctr-2 inactive | HEK293 MPD ctr 2-2 inactive | TRPC4 ctr mod inactive | TRPC4 ctr inh 2 inactive | TRPC6 inh conf inactive | TRPC6 act confirm inactive
CCN(CC)CCNC(=O)c1[nH]c2ccc(OCc3ccccc3)cc2c1C	TRPC6 inh -7.5 | HEK293 MPD ctr-2 inactive | HEK293 MPD ctr 2-2 inactive | TRPC4 ctr mod inactive | TRPC4 ctr inh 2 38% | TRPC6 inh conf 55%
